PPC-1+TRAIL kill = PPC-1 cancer cell killing with TRAIL present; PPC-1 cells + TRAIL, ATPLite viability luminescence; cell killing (% activity), % at 4 µM or 5 µM; 0.41% of 220,000 active; AID 1443;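 active means cell killing above 50% in the first pass at 4 µM, then a duplicate retest at 5 µM averaging 50% or more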
STAT3 inh = STAT3 signaling inhibition; U3A cells, IL-6 STAT3-luciferase reporter, luminescence; host cell line lacks STAT1; inhibition, % at 5.5 µM; 0.89% of 190,000 active;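 active means inhibition above the mean inhibition across all screened compounds plus 3 SD, cut at about 44% in these data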
TAG inh = inhibitors of triacylglycerol accumulation; AID 651582; 0.66% of 230,000 active; H9c2 cells, Nile Red lipid (TAG) fluorescence; cells loaded with 200 µM oleic acid; inhibition, % at 12.5 µM;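 active means pattern-corrected inhibition of lipid staining of at least 50% with the nuclear-stain viability signal not falling by more than 50%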
Platelet DG rel = platelet dense granule release activity. human platelet-rich plasma, SFLLRN dense granule ATP release, luminescence. inhibition, %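 (compounds screened at 7.5 µM in platelet-rich plasma)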. 0.22% of 300,000 active;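 active means mean replicate score, as percent of positive control, at or above 50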
Lipid droplet = hepatic lipid droplet formation modulation. AML12 mouse hepatocytes, oleate lipid droplets, BODIPY imaging. inhibition, % at 6.5 µM. 0.4% of 240,000 active;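 active means lipid droplet intensity inhibited by at least 50%, with more than 500 cells counted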
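Material – AML12 mouse liver cells · Also added – oleate loading, 100 µM · Compound dosing – 6.5 µM single-point dosing · Times – overnight treatment with compound plus oleate · Measured by – fluorescence imaging, 20x objective, two fields per well · Read-out – percent inhibition of filter-corrected integrated lipid droplet intensity per well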
STAT1 inh = inhibitors of IFN-gamma induced STAT1 signaling. NIH 3T3 STAT1-luciferase reporter, luminescence. inhibition, % at 5.5 µM. 0.35% of 200,000 active;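 active means inhibition above a set limit, the mean inhibition across all tested compounds plus 3 SD, cut at about 34% in these data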
Hep lipid conf = confirmation of inhibitors of hepatic lipid droplet formation; shares compounds with Lipid droplet; AML12 mouse hepatocytes, BODIPY lipid droplet imaging; droplets induced with 100 µM oleic acid; inhibition, % at 5.2 µM; 65% of 870 active; AID 463183;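 active means inhibition of lipid droplet metric at least 50%, with more than 300 cells in each of four replicates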
AML12 cytotox = toxic to AML12 mouse hepatocytes in counter-screen. shares compounds with Lipid droplet. DAPI nuclear morphology cytotoxicity imaging; hits give high values; cells fed 100 µM oleate overnight. AID 463200. 3% of 870 active. z-score at 5 µM; in the data active means z-score above about 6.3;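 further: compound exposure lasted overnight at 37 °C before fixation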
AML12 tox conf = confirmation of cytotoxicity in AML12 mouse hepatocytes; 530 tested, under 10 active; shares compounds with Lipid droplet; AID 463219; cytotoxicity, % at 50 µM; AML12 mouse hepatocyte viability, ATP luminescence; cells loaded with 100 µM oleic acid;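 active means cytotoxicity above 50% in each of four replicates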;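 further: compound exposure lasted overnight at 37 °C before the ATP read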
H9c2 TAG conf = triacylglycerol accumulation inhibition, confirmation; H9c2 lipid accumulation, Nile Red fluorescence; cells loaded with 200 µM oleic acid; 71% of 990 active; inhibition, % at 12.5 µM; shares compounds with TAG inh;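 active means mean inhibition across replicates of 40% or more; inactive means mean inhibition below 40%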
Numbers stand for hits; i = inactive; nt = not tested or not shown. A selection: hits, their analogues and other compounds. The true share with any hit is near 1.5%.

SMILES	PPC-1+TRAIL kill	STAT3 inh	TAG inh	Platelet DG rel	Lipid droplet	STAT1 inh	Hep lipid conf	AML12 cytotox	AML12 tox conf	H9c2 TAG conf
CCCCCCCCNCCS(=O)(=O)NC1CCCCC1	nt	nt	i	nt	nt	nt	nt	nt	nt	nt
COc1ccc(NC(=O)C2(C)Cc3c(-c4ccc5c(c4)OCO5)ccnc3O2)cn1 (stereo unspecified)	nt	nt	52	nt	nt	nt	nt	nt	nt	53
COc1cc2c(cc1OC)-c1cc(Nc3ccc(C(=O)O)cc3)nc(=O)n1CC2	nt	nt	nt	i	i	nt	nt	nt	nt	nt
Cc1cc(S(=O)(=O)Nc2ccc(C(=O)NC3CC3)cc2)ccc1F	nt	nt	i	nt	nt	nt	nt	nt	nt	nt
CCOC(=O)c1c(C)[nH]c(-c2csc(N)n2)c1C	i	i	63.8	nt	i	i	nt	nt	nt	i
CC1(C(=O)Nc2ccc(F)c(Cl)c2)Cc2c(-c3ccc(C(N)=O)cc3)ccnc2O1 (stereo unspecified)	nt	nt	i	nt	nt	nt	nt	nt	nt	nt
CCOc1ccccc1NC(=O)CCC(=O)Nc1ccccc1OCC	i	i	59	i	60	i	94	i	i	49
COc1cccc(CNc2nc(NC(C)C)nc3ccsc23)c1	nt	nt	i	nt	nt	nt	nt	nt	nt	nt
COc1ccc(C(C(=O)NC(C)(C)C)N(CC2CCCO2)C(=O)CCC(=O)Nc2cc(C)on2)cc1 (stereo unspecified)	i	i	50	i	58	i	90	i	i	i
O=C1C=CC(O)C2(CO)OC12 (stereo unspecified)	nt	nt	81	nt	nt	nt	nt	nt	nt	86
COc1ccc2c(c1)c(CC(=O)Nc1ccc(C)cc1)c(C)n2C(=O)c1ccc(Cl)cc1	i	i	61	i	80	i	106	i	i	50
Cc1ccc(-c2c[n+]3c(n2-c2ccccc2)CCC3)cc1	i	nt	i	i	i	nt	nt	nt	nt	nt
c1ccc(-c2nc(N3CCOCC3)cc(N3CCOCC3)n2)cc1	i	i	51	i	67	i	92	i	i	54
COCCCn1c(SCC(=O)Nc2ccc(NC(=O)c3ccco3)c(OC)c2)nc2ccccc2c1=O	i	i	62	i	104	i	104	i	i	i
CCCNC(=O)C1(C)CCN(Cc2csc3ccccc23)C1 (stereo unspecified)	nt	nt	i	nt	nt	nt	nt	nt	nt	nt
CCc1nn2c(N3CCOCC3)cc(C)nc2c1-c1ccc(F)cc1	i	i	70	i	88	i	110	i	i	64
Cc1ccc(NC(=O)c2cc([N+](=O)[O-])ccc2NCc2cccnc2)cc1Cl	i	i	67.8	i	nt	i	nt	nt	nt	40.5
CC(=O)c1cccc(NC(=O)C2=CN3CCS(=O)(=O)N=C3C=C2)c1	nt	nt	i	nt	nt	nt	nt	nt	nt	nt
CC(=O)NC(c1ccc(F)c(F)c1)c1nc(-c2cccs2)cs1 (stereo unspecified)	nt	nt	i	nt	nt	nt	nt	nt	nt	nt
COCCCn1c(SCC(=O)Nc2nc3ccccc3s2)nnc1-c1ccoc1C	i	i	50.7	i	i	i	nt	nt	nt	i
CCOc1ccc2nc(-c3ccccc3)nc(SCC(=O)Nc3ncc(C)s3)c2c1	i	i	83	i	101	i	107	i	i	81
O=S(=O)(c1cccs1)N1CCCCC1	nt	nt	i	nt	nt	nt	nt	nt	nt	nt
Cc1cc(C)n2nc(SCC(=O)NC(=O)c3ccc(OC(F)F)cc3)nc2n1	nt	nt	i	nt	nt	nt	nt	nt	nt	nt

Screening results deposited in PubChem by several laboratories.
